We go through seven compounds from ChEMBL document CHEMBL2346561, “Development of 2'-substituted (2S,1'R,2'S)-2-(carboxycyclopropyl)glycine analogues as potent N-methyl-d-aspartic acid receptor agonists” (J Med Chem, 2013).

The target of assay [1] is Glutamate NMDA receptor. Nature of the assay: Displacement of [3H]CGP39653 from NMDA receptor in rat cortical synaptosomes. The assay is classed as subcellular, Brain. Summed up: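 Rat cortical synaptosome membranes; 2 nM [³H]CGP 39653 (Kd = 6 nM) as radioligand for native NMDA receptors; Ki derived from displacement via Cheng-Prusoff relationship.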
Assay [2] concerns the target Glutamate NMDA receptor; Grin1/Grin2a (Rattus norvegicus, UniProt P35439+Q00959). Description: Agonist activity at rat recombinant wild type GluN1/GluN2A receptor expressed in Xenopus laevis oocytes by two electrode voltage clamp technique. The class given is cell-based, Oocyte. The conditions noted are these: for pEC50: read-out: EC50. An outline of the steps:
(§1)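 cRNA-injected Xenopus oocytes co-expressing GluN1 with GluN2A, 2B, 2C or 2D; two-electrode voltage clamp at −60 to −40 mV; perfusion with extracellular solution (mM: 90 NaCl, 0.5 BaCl₂, 1 KCl, 0.01 EDTA, 10 HEPES, pH 7.4) always containing 50 μM glycine. Concentration–response data per oocyte fitted to Hill equation; mean logEC₅₀ and nH ± SEM across oocytes.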
For orientation: Two-electrode voltage clamp holds a large cell at a set potential and records current.

Assay [3] concerns the target Glutamate NMDA receptor; Grin1/Grin2c (Rattus norvegicus) (UniProt P35439+Q00961). Nature of the assay: Ratio of compound Imax to glutamate Imax for rat recombinant wild type GluN1/GluN2C receptor. The class given is protein-complex assay.
For assay [4], the target named is Glutamate NMDA receptor; Grin1/Grin2c (Rattus norvegicus, UniProt P35439+Q00961). Description: Agonist activity at rat recombinant wild type GluN1/GluN2C receptor expressed in Xenopus laevis oocytes by two electrode voltage clamp technique. The class given is cell-based, Oocyte. Summed up:
as §1

A short description of assay [5]: Displacement of [3H]KA from KA receptor in rat cortical synaptosomes. The assay is classed as subcellular, Brain. A general note: Displacement assays read how much labelled ligand stays bound in the presence of the test substance.
The target in assay [6] is Ionotropic glutamate receptor NMDA 1/2D (Rattus norvegicus) (UniProt P35439+Q62645). Description: Ratio of compound Imax to glutamate Imax for rat recombinant wild type GluN1/GluN2D receptor. The class given is protein-complex assay.
Assay [7] has as its target Glutamate NMDA receptor; Grin1/Grin2b (Rattus norvegicus) (UniProt P35439+Q00960). Description: Ratio of compound Imax to glutamate Imax for rat recombinant wild type GluN1/GluN2B receptor. The class given is protein-complex assay.
In assay [8] the target is Glutamate NMDA receptor; Grin1/Grin2b (Rattus norvegicus, UniProt P35439+Q00960). Description: Agonist activity at rat recombinant wild type GluN1/GluN2B receptor expressed in Xenopus laevis oocytes by two electrode voltage clamp technique. The assay is classed as cell-based, Oocyte. Summed up: as §1
A short description of assay [9]: Displacement of [3H]AMPA from AMPA receptor in rat cortical synaptosomes. The class given is subcellular, Brain.
Assay [10] deals with Ionotropic glutamate receptor NMDA 1/2D (Rattus norvegicus, UniProt P35439+Q62645). Nature of the assay: Agonist activity at rat recombinant wild type GluN1/GluN2D receptor expressed in Xenopus laevis oocytes by two electrode voltage clamp technique. The class given is cell-based, Oocyte. Summed up: as §1
The target in assay [11] is Glutamate NMDA receptor; Grin1/Grin2a (Rattus norvegicus) (UniProt P35439+Q00959). Description: Ratio of compound Imax to glutamate Imax for rat recombinant wild type GluN1/GluN2A receptor. The class given is protein-complex assay.

SMILES strings stand for the structures. pEC50, pKi: −log10 of the molar value. Some results are limits rather than exact numbers.

`CCCc1cnn(O)c1[C@@H](N)C(=O)O`: the pKi in assay [1] is 4.85; in assay [5] it was less than 4.00; in assay [9], less than 4.00. In addition, the EC50 entry in [2] (oocyte) is “Not Active”. The Ratio in assay [3] is 0.22; in assay [6], 0.37; in assay [7] it was 0.06. In addition, the negative-log EC50 (pEC50) in assay [4] is 3.37; in assay [8], 3.98; in assay [10], 3.82.

On to `C[C@]1(C(=O)O)C[C@H]1[C@H](N)C(=O)O`, for which the negative logarithm of the Ki (pKi) in [1] is 8.10; in [5] it was 6.96; in assay [9], 4.54. Besides, the negative-log EC50 (pEC50) is 6.56 in assay [2], 6.91 in [4], 7.35 in assay [8] and 7.59 in [10]. The Ratio was found to be 0.94 in [11], 0.81 in [3], 0.83 in assay [6] and 1.14 in assay [7].

In the case of `CC[C@]1(C(=O)O)C[C@H]1[C@H](N)C(=O)O`, the values for the pKi in assay [1], in assay [5] and in assay [9] were 7.21, 6.21 and less than 4.00, respectively. For the same compound, the pEC50 was 5.93 in assay [2], 6.27 in assay [4], 6.57 in [8] and 7.10 in assay [10]. Further, the Ratio in [11] was found to be 0.83; in assay [3] it was 0.81; in [6], 0.91; in assay [7], 1.02.

Turning to `N[C@H](C(=O)O)[C@@H]1C[C@@H]1C(=O)O`, the negative logarithm of the Ki (pKi) was 8.19 in assay [1], 6.51 in assay [5] and 5.96 in assay [9]. For the same compound, the pEC50 was 6.58 in assay [2], 6.96 in [4], 7.08 in assay [8] and 7.44 in [10]. The Ratio in assay [11] is 0.99; in assay [3], 0.9; in assay [6], 1.11; in [7], 1.23.

With `CCC[C@]1(C(=O)O)C[C@H]1[C@H](N)C(=O)O`, the negative-log Ki (pKi) is 5.92 in assay [1], 4.68 in assay [5] and less than 4.00 in assay [9]. Also, the negative-log EC50 (pEC50) was 4.33 in [2], 4.52 in assay [4], 4.80 in assay [8] and 5.18 in [10]. Moreover, the Ratio in assay [11] worked out at 0.67; in assay [3] it was 0.7; in assay [6], 0.89; in [7] it was 1.05.

For the compound `CCCC[C@]1(C(=O)O)C[C@H]1[C@H](N)C(=O)O`, the negative logarithm of the Ki (pKi) is 5.89 in assay [1], less than 4.00 in [5] and less than 4.00 in assay [9]. Moreover, the negative-log EC50 (pEC50) is 4.54 in assay [2], 4.80 in [4], 4.99 in assay [8] and 5.48 in [10]. Further, the Ratio stood at 0.65 in assay [11], 0.85 in assay [3], 0.94 in assay [6] and 1.07 in assay [7].

On to `NC(C(=O)O)c1ccnn1O` (racemic), for which the Ratio in assay [11] was found to be 0.45; in [3], 0.52; in [7], 0.58. In addition, the negative-log Ki (pKi) in assay [5] and in assay [9] was less than 4.00 each time.

As usually defined, the pKi is the negative decadic logarithm of the Ki, by convention in mol/L. Low readings indicate a high Ki, high ones a low Ki. As usually defined, the pEC50 is −log10 of the EC50, conventionally taken in molar units.
